The nature of data set [1]: Toxicity in Zebrafish embryos assessed as normal and vital phenotype at 0.1 to 1 uM incubated for 5 days by Teratogenic test. As to conditions: in vivo, 120 h, dose 0.1-1 µM, time 5 day. Also noted: species or system Danio rerio, Embryo. A digest of the protocol:
(§1)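 Tg(GFAP:GFP) zebrafish embryos, 8 per group, exposed from 1 h post-fertilization to increasing compound concentrations at 28 °C for about 5 days without medium change; mortality, developmental defects and morphology score assessed at 5 dpf.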

The test system of data set [2] is SH-SY5Y. The data set is described as follows: Neuroprotective activity in human SH-SY5Y cells assessed as prevention of NMDA induced cytotoxicity by measuring cell viability at 1 uM preincubated with PB212 for 1hrs followed by compound addition in presence of NMDA and measured after 24 hrs by MTT assay. It counts as functional, cell-based. The gist of the method: (§2)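 SH-SY5Y cells pre-incubated 1 h with S1R antagonist PB212 (5 μM), then treated with compound (1 or 5 μM) plus PB212 (5 μM) and either rotenone 25 μM or NMDA 250 μM for 24 h; viability by MTT; two-way ANOVA with Bonferroni post hoc test.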

Data set [3] deals with SH-SY5Y. The data set is described as follows: Neuroprotective activity in human SH-SY5Y cells assessed as prevention of rotenone induced cell damage by measuring cell viability at 1 uM incubated for 24 hrs in presence of rotenone by MTT assay. It counts as functional. A digest of the protocol:
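SH-SY5Y cells co-exposed 24 h at 37 °C to rotenone 25 μM and compound at 1.0 or 5.0 μM in 2% FBS medium; viability by MTT, mean ± SD of three independent experiments.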
(Formazan colour is commonly taken as a measure of viable cells.)

Data set [4] deals with SH-SY5Y. The data set is described as follows: Cytotoxicity against human SH-SY5Y cells assessed as cell viability at 100 uM incubated for 72 hrs by MTT assay.
The test system of data set [5] is SH-SY5Y. The experiment in a line: Neuroprotective activity in human SH-SY5Y cells assessed as prevention of rotenone induced cell damage by measuring cell viability at 1 uM preincubated with PB212 for 1hrs followed by compound addition in presence of rotenone and measured after 24 hrs by MTT assay. It counts as functional, cell-based. A digest of the protocol:
as §2

The target of data set [6] is T1, Sigma non-opioid intracellular receptor 1 (Homo sapiens, UniProt Q99720). The experiment in a line: Displacement of [3H]-(+)-pentazocine from sigma 1 receptor (unknown origin) assessed as inhibition constant by scintillation counting analysis. The gist of the method: (§3)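 Radioligand displacement at S1R with [3H](+)pentazocine (15 nM) and at S2R with [3H]DTG (25 nM); S2R assay includes 1 μM cold (+)pentazocine to mask S1R sites. Bound radioactivity counted by scintillation. IC50 and Hill slope from non-linear Hill fit of competition curves; Ki by Cheng–Prusoff using radioligand concentration and KD from Scatchard plot.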

The nature of data set [7]: Toxicity in Zebrafish embryos assessed as morphological abnormality at 0.1 to 50 uM incubated for 5 days by Teratogenic test. As to conditions: in vivo, 120 h, dose 0.1-50 µM, time 5 day. Also on record: species or system Danio rerio, Embryo. A digest of the protocol: (§4)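 Tg(GFAP:GFP) zebrafish embryos from 2 female × 1 male matings, 8 embryos per control or concentration, exposed from 1 h post-fertilization and kept at 28 °C for about 5 days without medium change. At 5 dpf (120 h) mortality and developmental abnormalities (tail shape, heart, pigmentation) were scored, with morphology given a severity score.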

The target of data set [8] is Sigma intracellular receptor 2 (Homo sapiens, UniProt Q5BJF2). The data set is described as follows: Displacement of [3H]DTG from sigma 2 receptor (unknown origin) assessed as inhibition constant by scintillation counting analysis. The gist of the method:
as §3
A general note: Displacement assays read how much labelled ligand stays bound in the presence of the test substance.

A short description of data set [9]: Toxicity in Zebrafish embryos assessed as death at 50 uM incubated for 5 days by Teratogenic test. Also noted: species or system Danio rerio, Embryo. Conditions: in vivo, 120 h, time 5 day. The gist of the method:
as §4

A further data set concerns PANC-1. The data set is described as follows: Cytotoxicity against human PANC-1 cells assessed as reduction in cell survival rate at 100 uM incubated for 48 to 72 hrs by MTT assay. The data set is classed as toxicity, cell-based. Conditions: panc-1, 100 µM, time 48-72 hrs. A digest of the protocol:
(§5)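 Cancer lines grown in Ham's F-12K or DMEM with 10% FBS, used in exponential growth; seeded 2500 cells/well, exposed to 0.1–100 μM for 24, 48 and 72 h continuous. Viability by CellTiter 96 AQueous One (tetrazolium) absorbance at 490 nm; three independent experiments in quadruplicate, % survival vs untreated.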

Data set [10] is described as follows: Thermodynamic solubility of the compound in KH2PO4/NaOH buffer at pH 6.8 incubated for 24 hrs. Conditions: read-out: Therm_solubility. The data set is classed as physicochemical. The gist of the method: (§6)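 10 mM DMSO stock diluted 1:100 into buffer (HCl/KCl pH 1.2; KH2PO4/NaOH pH 6.8; KH2PO4/Na2HPO4 pH 7.4), 1% v/v DMSO final; shaken 24 h at 1200 rpm, filtered through 0.45 μm polycarbonate membrane, filtrate diluted 1:1 with MeOH and analysed.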

Data set [11] can be described thus: Toxicity in Zebrafish embryos assessed as decrease in embryo vitality rate at 10 to 50 uM incubated for 5 days by Teratogenic test. As to conditions: in vivo, 120 h, dose 10-50 µM, time 5 day. Also noted: species or system Danio rerio. A digest of the protocol: as §4
Data set [12] can be described thus: Toxicity in Zebrafish embryos assessed as variation in embryo morphology score at 10 uM incubated for 5 days by Teratogenic test. Also noted: species or system Danio rerio. As to conditions: in vivo, 120 h, time 5 day. A digest of the protocol:
as §1

Data set [13] has as its target T1, Sigma non-opioid intracellular receptor 1. The experiment in a line: Displacement of [3H]-(+)-pentazocine from sigma 1 receptor (unknown origin) at 25 nM by scintillation counting analysis. As to conditions: filed as agonist. A digest of the protocol: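 Single-concentration screen at 25 nM test compound against [3H](+)pentazocine (15 nM) at S1R; scintillation counting; result given as % inhibition of control specific binding, i.e. 100 minus measured/control specific binding ×100.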

Data set [14] can be described thus: Lipophilicity, logP of the compound. It counts as physicochemical. As to conditions: octanol/water.
The next data set deals with LoVo. The data set is described as follows: Cytotoxicity against human LoVo cells assessed as reduction in cell survival rate at <=10 uM incubated for 24 to 72 hrs by MTT assay. It counts as toxicity, cell-based. Conditions: time 24-72 hrs. A digest of the protocol: as §5
The test system of data set [15] is SH-SY5Y. The data set is described as follows: Neuroprotective activity in human SH-SY5Y cells assessed as prevention of NMDA induced cytotoxicity by measuring cell viability at 0.1 to 5 uM incubated for 24 hrs in presence of NMDA by MTT assay. The data set is classed as functional, cell-based. As to conditions: dose 0.1-5 µM. A digest of the protocol:
(§7)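 SH-SY5Y cells (~7000/well) co-incubated 24 h at 37 °C in 2% FBS medium with toxic stimulus (NMDA 250 μM or oligomycin 2.5 μM) plus compound at 0.1–5 μM. Viability by MTT, expressed as % of control.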

Data set [16] in a line: Dissociation constant, pKa of the compound. The data set is classed as physicochemical.
The nature of data set [17]: Thermodynamic solubility of the compound in KH2PO4/Na2HPO4 buffer at pH 7.4 incubated for 24 hrs. It counts as physicochemical. Conditions: read-out: Therm_solubility. The gist of the method: as §6
The test system of data set [18] is SH-SY5Y. The data set is described as follows: Neuroprotective activity in human SH-SY5Y cells assessed as prevention of oligomycin induced cell damage by measuring cell viability at 0.1 to 5 uM incubated for 24 hrs in presence of oligomycin by MTT assay. It counts as functional, cell-based. As to conditions: dose 0.1-5 µM. A digest of the protocol: as §7
Data set [19] is described as follows: Selectivity index, ratio of Ki for displacement of [3H]DTG from sigma 2 receptor (unknown origin) to Ki for displacement of [3H]-(+)-pentazocine from sigma 1 receptor (unknown origin).
Data set [20] is described as follows: Toxicity in Zebrafish embryos assessed as morphological abnormality by observing enlarged volume of heart at 10 uM incubated for 5 days by Teratogenic test. It counts as tissue-based, Danio rerio. As to conditions: in vivo, 120 h, time 5 day. A digest of the protocol: as §1
The target of data set [21] is Glutamate [NMDA] receptor (Homo sapiens) (UniProt Q05586+Q12879+Q13224+O15399+O60391+Q14957+Q8TCU5). The data set is described as follows: Displacement of [3H]CGP39653 from human NMDAR at 25 nM by scintillation counting analysis. It counts as protein-complex assay. A digest of the protocol:
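NMDA receptor binding with [3H]CGP39653 (5 nM) as radioligand, test compound at 25 nM; displacement read by scintillation counting and reported as % inhibition of control specific binding.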

Converted amounts (≈) assume the structure as drawn. The source made the active and inactive calls. No cut-off for these calls is given here. Where only a bound is given, the exact number is not on record here.

One may read the Ki as a measure of affinity in units of concentration, obtained from inhibition or displacement. Usually logP stands for a log measure of how a compound divides between an organic and an aqueous phase. A low value points to lower lipophilicity. Broadly, the pKa is the negative logarithm of the acid dissociation constant. High values mean a weaker acid or stronger base, low ones a stronger acid or weaker base.

T1 sequence (Q99720 whole entry): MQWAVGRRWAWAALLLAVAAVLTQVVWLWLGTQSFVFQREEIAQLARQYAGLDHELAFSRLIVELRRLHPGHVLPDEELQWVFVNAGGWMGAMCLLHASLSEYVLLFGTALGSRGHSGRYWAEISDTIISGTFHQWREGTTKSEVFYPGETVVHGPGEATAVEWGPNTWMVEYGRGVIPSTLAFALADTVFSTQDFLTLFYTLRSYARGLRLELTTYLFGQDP
Sigma intracellular receptor 2, sequence (Q5BJF2 whole entry): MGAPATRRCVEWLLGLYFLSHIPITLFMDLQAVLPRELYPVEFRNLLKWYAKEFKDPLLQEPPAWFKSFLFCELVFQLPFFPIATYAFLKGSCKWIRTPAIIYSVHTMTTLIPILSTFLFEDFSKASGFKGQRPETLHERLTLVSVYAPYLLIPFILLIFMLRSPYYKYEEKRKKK

Consider `c1ccc(CC2CCN(CCOc3ccccc3)CC2)cc1`, for which the Activity entry is reported as “Non-Toxic” in data set [1]; 65% with SH-SY5Y [3]; 76% in the data set on SH-SY5Y [4]; “Toxic” in data set [7]; “Toxic” in [9]; 20% with PANC-1. In addition, the Activity result in data set [11] was “Toxic”; in data set [12] it was “Toxic”; in data set [13], over 95%; in the data set with LoVo, “Non-Toxic”; in data set [20], 100%; in data set [21], under 11.9%. Further, the result in the data set with SH-SY5Y [2], in the data set with SH-SY5Y [5] and in the data set on SH-SY5Y [18] was inactive. Besides, the figures for the Ki in [6] and in [8] were 0.00093 µM and 0.072 µM, respectively. The solubility thermodynamic at 24 h in data set [10] and in data set [17] was 7800 µg/mL (≈ 26.4 mM) in each case. In data set [14], this compound displayed a lipophilicity (logP) of 4. Further, the outcome in the data set on SH-SY5Y [15] was Active. The pKa in data set [16] was 8.56. Moreover, in data set [19], the Ratio Ki was 77.

Take `c1ccc(CC2CCN(CCCOc3ccccc3)CC2)cc1`: the Activity entry in data set [1] was “Non-Toxic”; with SH-SY5Y [3] it was 68%; in the data set with SH-SY5Y [4], 82%; in data set [7], “Toxic”; in data set [9], “Toxic”; in the data set with PANC-1, 20%. The Activity result in [11] is “Toxic”; in data set [12], “Non-Toxic”; in [13] it was over 95%; in the data set on LoVo it was “Non-Toxic”; in [20] it was “Toxic”; in data set [21], under 11.9%. The result in the data set on SH-SY5Y [2], with SH-SY5Y [5] and with SH-SY5Y [18] was inactive. For the same compound, the inhibition constant Ki in data set [6] was 0.0011 µM; in data set [8], 0.088 µM. For the same compound, the solubility thermodynamic at 24 h in [10] and in data set [17] was 2800 µg/mL (≈ 9.05 mM) throughout. In data set [14], this compound yielded a logP of 4.38. The outcome in the data set on SH-SY5Y [15] was Active. This compound also had a pKa in [16] of 9.26. Further, the Ratio Ki in data set [19] was found to be 80.
